Source: ChEMBL document CHEMBL1144782, “Isoindolo[2,1-a]quinoxaline derivatives, novel potent antitumor agents with dual inhibition of tubulin polymerization and topoisomerase I” (2008)

Columns and labels:
Type in all cases: functional
[1] = test system: OVCAR-5; assay: Antitumor activity against human OVCAR5 cells
How it was run: (§1)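 Run by the NCI in its in vitro disease-oriented screen of about 60 human tumour cell lines. For each line it reports pGI50 (50% net growth inhibition), pTGI (total growth inhibition) and pLC50 (50% net cell death), each as –log molar concentration. Where an effect was not reached within the tested range, the highest tested concentration was used.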

[2] = test system: IGROV-1; assay: Antitumor activity against human IGROV1 cells; how it was run: as §1
[3] = test system: SF-539; assay: Antitumor activity against human SF539 cells; how it was run: as §1
[4] = test system: HT-29; assay: Antitumor activity against human HT29 cells; how it was run: as §1
[5] = test system: OVCAR-4; assay: Antitumor activity against human OVCAR4 cells; how it was run: as §1
[6] = test system: CCRF-CEM; assay: Antitumor activity against human CCRF-CEM cells; how it was run: as §1
[7] = Antitumor activity against human NCI-H322 cells; how it was run: as §1
[8] = test system: CCRF-CEM; assay: Growth inhibition of human vinblastine-resistant CEM cells after 72 hrs by MTT assay
How it was run: (§2)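 Growth inhibition by MTT after 72 h incubation. Resistant sublines: LoVoDoxo and MCF-7 MDR were kept in 0.1 µg/mL doxorubicin; CEMVbl-100 was selected against vinblastine. GI50 given as mean ± SEM of three independent experiments. Resistance index is resistant-line GI50 over parental GI50.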

[9] = test system: MOLT-4; assay: Antitumor activity against human MOLT4 cells; how it was run: as §1
[10] = test system: NCI-H460; assay: Antitumor activity against human NCI-H460 cells; how it was run: as §1
[11] = test system: SF-268; assay: Antitumor activity against human SF268 cells; how it was run: as §1
[12] = test system: PC-3; assay: Antitumor activity against human PC3 cells; how it was run: as §1
[13] = test system: OVCAR-3; assay: Antitumor activity against human OVCAR-3 cells; how it was run: as §1
[14] = test system: COLO 205; assay: Antitumor activity against human COLO205 cells; how it was run: as §1
[15] = test system: SK-MEL-28; assay: Antitumor activity against human SKMEL28 cells; how it was run: as §1
[16] = test system: TK-10; assay: Antitumor activity against human TK10 cells
How it was run: (§3)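 NCI 60-cell-line screen. Parameters were GI50 (50% net growth inhibition), TGI and LC50, each reported as –log molar concentration. Where an effect was not reached within the tested range, the highest tested concentration was used in the calculation.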

[17] = test system: EKVX; assay: Antitumor activity against human EKVX cells; how it was run: as §1
[18] = test system: SNB-19; assay: Antitumor activity against human SNB19 cells; how it was run: as §1
[19] = test system: UACC-257; assay: Antitumor activity against human UACC257 cells; how it was run: as §3
[20] = test system: MCF7; assay: Growth inhibition of human MCF7 cells after 72 hrs by MTT assay; settings: MCF7, 72 h; how it was run: as §2
[21] = test system: HCT-15; assay: Antitumor activity against human HCT15 cells; how it was run: as §1
[22] = test system: HCC 2998; assay: Antitumor activity against human HCC2998 cells; how it was run: as §1
[23] = Antitumor activity against human […] cells; how it was run: as §1
[24] = test system: HCT-116; assay: Antitumor activity against human HCT116 cells; how it was run: as §1
[25] = test system: NCI-H226; assay: Antitumor activity against human NCI-H226 cells; how it was run: as §1
[26] = test system: SW-620; assay: Antitumor activity against human SW620 cells; how it was run: as §3
[27] = test system: A498; assay: Antitumor activity against human A498 cells; how it was run: as §1
[28] = test system: SNB-75; assay: Antitumor activity against human SNB75 cells; settings: Homo sapiens, SNB-75; how it was run: as §1
[29] = test system: NCI/ADR-RES; assay: Antitumor activity against human NCI/ADR-RES cells; how it was run: as §1
[30] = test system: NCI-H460; assay: Cell viability against human NCI-H460 cells at 10 uM
[31] = test system: CCRF-CEM; assay: Resistance index, Ratio of GI50 for human vinblastine-resistant CEM cells to GI50 for human CEM cells
[32] = test system: OVCAR-8; assay: Antitumor activity against human OVCAR8 cells; how it was run: as §1
[33] = test system: MCF7; assay: Cell viability against human MCF7 cells at 10 uM
[34] = test system: T47D; assay: Antitumor activity against human T47D cells; how it was run: as §3
[35] = test system: U-251; assay: Antitumor activity against human U251 cells; how it was run: as §3
[36] = test system: SF-268; assay: Cell viability against human SF268 cells at 10 uM
[37] = test system: SK-MEL-2; assay: Antitumor activity against human SKMEL2 cells; how it was run: as §1
[38] = test system: MDA-MB-435; assay: Antitumor activity against human MDA-MB-435 cells; how it was run: as §1
[39] = test system: A549; assay: Antitumor activity against human A549 cells; how it was run: as §1
[40] = test system: MCF7; assay: Growth inhibition of human multidrug-resistant MCF7 cells after 72 hrs by MTT assay; settings: MCF7, 72 h; how it was run: as §2
[41] = read-out: Log LC50 (the source's name) (converted)

Question: What does the source list for `O=c1[nH]c2cc(Cl)c(Cl)cc2n2cc3ccccc3c12`?
Answer: GI50 [1]: 17 µM; LC50 (50% net cell death) [1]: 55 µM; TGI ([1]; read-out: pTGI (converted)): 30.9 µM; GI50 [2]: 17.4 µM; CC50 [2, 41]: 56.2 µM; TGI ([2]; read-out: pTGI (converted)): 30.9 µM; GI50 [3]: 19.1 µM; LC50 (50% net cell kill) [3]: 81.3 µM; TGI ([3]; read-out: pTGI (converted)): 39.8 µM; GI50 [4]: 28.8 µM; LC50 [4]: > 100 µM; TGI ([4]; read-out: pTGI (converted)): > 100 µM; GI50 [5]: 20.4 µM; LC50 (50% net cell kill) [5]: > 100 µM; TGI ([5]; read-out: pTGI (converted)): 50.1 µM; GI50 [6]: 21.9 µM; LC50 [6]: > 100 µM; TGI ([6]; read-out: pTGI (converted)): 49 µM; GI50 [7]: 13.5 µM; LC50 (50% net cell death) [7]: 55 µM; TGI ([7]; read-out: pTGI (converted)): 26.9 µM; GI50 [8]: 1.9 µM; GI50 [9]: 18.6 µM; LC50 [9]: 72.4 µM; TGI ([9]; read-out: pTGI (converted)): 37.2 µM; GI50 [10]: 18.6 µM; CC50 [10, 41]: 57.5 µM; TGI ([10]; read-out: pTGI (converted)): 33.1 µM; GI50 [11]: 24 µM; CC50 [11, 41]: 75.9 µM; TGI ([11]; read-out: pTGI (converted)): 42.7 µM; GI50 [12]: 17.4 µM; LC50 (50% net cell death) [12]: 56.2 µM; TGI ([12]; read-out: pTGI (converted)): 30.9 µM; GI50 [13]: 18.6 µM; LC50 (50% net cell death) [13]: 57.5 µM; TGI ([13]; read-out: pTGI (converted)): 32.4 µM; GI50 [14]: 29.5 µM; LC50 [14]: > 100 µM; TGI ([14]; read-out: pTGI (converted)): 39.8 µM; GI50 [15]: 33.1 µM; CC50 [15, 41]: > 100 µM; TGI ([15]; read-out: pTGI (converted)): > 100 µM; GI50 [16]: 16.6 µM; CC50 [16, 41]: 55 µM; TGI ([16]; read-out: pTGI (converted)): 30.2 µM; GI50 [17]: 21.9 µM; LC50 (50% net cell kill) [17]: 87.1 µM; TGI ([17]; read-out: pTGI (converted)): 43.7 µM; GI50 [18]: 21.9 µM; CC50 [18, 41]: > 100 µM; TGI ([18]; read-out: pTGI (converted)): 56.2 µM; GI50 [19]: 20.4 µM; LC50 [19]: > 100 µM; TGI ([19]; read-out: pTGI (converted)): 49 µM; GI50 [20]: 3.3 µM; GI50 [21]: 16.6 µM; CC50 [21, 41]: 55 µM; TGI ([21]; read-out: pTGI (converted)): 30.2 µM; GI50 [22]: 0.813 µM; LC50 [22]: 43.7 µM; TGI ([22]; read-out: pTGI (converted)): 18.6 µM; GI50 [23]: 17.4 µM; LC50 [23]: 61.7 µM; TGI ([23]; read-out: pTGI (converted)): 32.4 µM; GI50 [24]: 20.9 µM; LC50 [24]: 58.9 µM; TGI ([24]; read-out: pTGI (converted)): 35.5 µM; GI50 [25]: 18.6 µM; LC50 (50% net cell kill) [25]: 69.2 µM; TGI ([25]; read-out: pTGI (converted)): 35.5 µM; GI50 [26]: 15.8 µM; CC50 [26, 41]: 53.7 µM; TGI ([26]; read-out: pTGI (converted)): 29.5 µM; GI50 [27]: 15.8 µM; CC50 [27, 41]: 56.2 µM; TGI ([27]; read-out: pTGI (converted)): 30.2 µM; GI50 [28]: 21.4 µM; LC50 [28]: > 100 µM; TGI ([28]; read-out: pTGI (converted)): 53.7 µM; GI50 [29]: 17.8 µM; LC50 [29]: 56.2 µM; TGI ([29]; read-out: pTGI (converted)): 31.6 µM; Activity [30]: 0%; RatioGI50 [31]: 0.86; GI50 [32]: 18.6 µM; LC50 (50% net cell death) [32]: 57.5 µM; TGI ([32]; read-out: pTGI (converted)): 32.4 µM; Activity [33]: 10%; GI50 [34]: 30.9 µM; LC50 [34]: > 100 µM; TGI ([34]; read-out: pTGI (converted)): 75.9 µM; GI50 [35]: 16.2 µM; CC50 [35, 41]: 55 µM; TGI ([35]; read-out: pTGI (converted)): 30.2 µM; Activity [36]: 13%; GI50 [37]: 25.1 µM; LC50 [37]: > 100 µM; TGI ([37]; read-out: pTGI (converted)): 53.7 µM; GI50 [38]: 17 µM; LC50 (50% net cell death) [38]: 55 µM; TGI ([38]; read-out: pTGI (converted)): 30.2 µM; GI50 [39]: 19.1 µM; CC50 [39, 41]: 63.1 µM; TGI ([39]; read-out: pTGI (converted)): 34.7 µM; GI50 [40]: 7.6 µM
